The values below come from article PMC4047138 (Pharmacological research : the official journal of the …, 2013).

Each structure is given as a SMILES string. “Also recorded” adds a separate entry of the source.

For assay [1], the target named is T1, hV2R[L^83Q] (Homo sapiens, UniProt P30518, L83Q). Kind of assay: hV2R[L^83Q] pharmacoperone assay. The format is cell-based. The conditions noted are these: for LOPAC Screen Average % Response +/- Std Dev: single concentration of 6 μM (0.4% DMSO), SR121463 as positive control, -Dox.
The test system of assay [2] is hV2R[L^83Q] cells in the presence of doxycycline. Briefly: counter screen: same hV2R[L^83Q] HeLa cells incubated with doxycycline 36 hours. It counts as cell-based. The conditions noted are these: Homo sapiens, read-out: EC50 (μM) +Dox. Summed up:
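HeLa line expressing hV2R[L83Q] under a tetracycline-regulated (TET-off) transactivator. Cells are pretreated with compound, challenged with an EC100 dose of vasopressin, lysed, and cAMP is read by cAMP-Glo luminescence. […] The −Dox run expresses the mutant. The +Dox counter screen adds doxycycline 36 hours before assay, shutting off mutant expression.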

The subject of another assay is GnRHR[E^90K]. The conditions noted are these: mouse, in vivo; cited from earlier work.
In assay [3] the target is T1, hV2R[L^83Q]. The conditions noted are these: pre-treatment with 100 nM, absence of Dox, 384-well; cited from earlier work.

As to `C=C[C@@]1(C)CC(=O)[C@]2(O)[C@@]3(C)[C@@H](O)CCC(C)(C)[C@@H]3[C@H](O)[C@H](OC(C)=O)[C@@]2(C)O1` [Forskolin], at hV2R[L^83Q] [1], the “LOPAC Screen Average % Response +/- Std Dev” value was 104+/−0%. Moreover, in assay [2], the EC50 (usually the midpoint of the concentration-response curve) was 0.59 µM.
Consider `Cc1cc(C)cc(-c2[nH]c3ccc(C(C)(C)C(=O)N4CC5CCC4CC5)cc3c2[C@H](C)CNCCc2ccncc2)c1` [IN3, (2S)-2-[5-[2-(2-azabicyclo[2.2.2]oct-2-yl)-1,1-dimethyl-2-oxoethyl]-2-(3,5-dimethylphenyl)-1H-indol-3-yl]-N-(2-pyridin-4-ylethyl)propan-1-amine], for which the “testis weight / size” value in the assay on GnRHR[E^90K] was “increased testis size; also recorded: markedly increased”.
Regarding `Cc1ccccc1N1CCN(S(=O)(=O)C[C@]23CC[C@H](C[C@@H]2NC(=O)[C@@H](N)CCS(C)(=O)=O)C3(C)C)CC1` [L-368,899], on hV2R[L^83Q] [1], the “LOPAC Screen Average % Response +/- Std Dev” value is 74+/−2%.
As to `O=C1c2c(O)ccc(O)c2C(=O)c2c(NCCNCCO)ccc(NCCNCCO)c21` [Mitoxantrone], the EC50 in assay [2] was above 25 µM.
Take `CCOc1ccc2c(c1)C1(CCC(OCCN3CCOCC3)CC1)C(=O)N2S(=O)(=O)c1ccc(C(=O)NC(C)(C)C)cc1OC` (stereo not shown) [SR121463]: the “signal-to-background ratio (S/B)” value at hV2R[L^83Q] [1] (-Dox assay, n=4) was around 7. The “cAMP response to vasopressin challenge after pharmacoperone pre-treatment” value at hV2R[L^83Q] [3] is “robust cAMP response”.
